Experimental data: publication PMC4234452 (Journal of Medicinal Chemistry, 2014)

Assays:
human TG2 = target: T1, human TG2 (Homo sapiens, UniProt P21980, V224G); experiment: GDH-coupled transglutaminase assay, TG2; assay type: biochemical
T1 sequence (P21980 1-687 V224G): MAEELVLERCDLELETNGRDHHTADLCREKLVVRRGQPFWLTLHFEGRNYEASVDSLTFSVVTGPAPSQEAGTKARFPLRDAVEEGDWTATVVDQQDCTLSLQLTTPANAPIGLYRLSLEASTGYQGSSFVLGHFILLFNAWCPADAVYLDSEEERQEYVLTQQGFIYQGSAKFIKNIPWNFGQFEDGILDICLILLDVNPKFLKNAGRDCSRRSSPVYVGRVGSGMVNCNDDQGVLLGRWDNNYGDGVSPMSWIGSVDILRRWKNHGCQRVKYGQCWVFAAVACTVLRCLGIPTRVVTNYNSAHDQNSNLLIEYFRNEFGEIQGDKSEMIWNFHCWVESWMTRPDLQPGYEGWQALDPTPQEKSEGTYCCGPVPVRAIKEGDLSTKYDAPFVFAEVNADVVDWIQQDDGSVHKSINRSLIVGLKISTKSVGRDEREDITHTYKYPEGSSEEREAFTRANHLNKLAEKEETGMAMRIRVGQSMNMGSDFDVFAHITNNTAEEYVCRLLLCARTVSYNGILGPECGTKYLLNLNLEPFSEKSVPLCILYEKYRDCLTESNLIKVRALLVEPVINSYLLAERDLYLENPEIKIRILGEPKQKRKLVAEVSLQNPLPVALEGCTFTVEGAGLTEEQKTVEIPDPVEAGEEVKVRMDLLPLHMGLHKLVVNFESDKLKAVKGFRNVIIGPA

murine TG2 (mTG2) = target: T2, murine TG2 (mTG2) (Mus musculus, UniProt P21981); experiment: GDH-coupled transglutaminase assay, murine TG2; assay type: biochemical; details: irreversible inhibition model, substrate ZQG
T2 sequence (P21981 1-686): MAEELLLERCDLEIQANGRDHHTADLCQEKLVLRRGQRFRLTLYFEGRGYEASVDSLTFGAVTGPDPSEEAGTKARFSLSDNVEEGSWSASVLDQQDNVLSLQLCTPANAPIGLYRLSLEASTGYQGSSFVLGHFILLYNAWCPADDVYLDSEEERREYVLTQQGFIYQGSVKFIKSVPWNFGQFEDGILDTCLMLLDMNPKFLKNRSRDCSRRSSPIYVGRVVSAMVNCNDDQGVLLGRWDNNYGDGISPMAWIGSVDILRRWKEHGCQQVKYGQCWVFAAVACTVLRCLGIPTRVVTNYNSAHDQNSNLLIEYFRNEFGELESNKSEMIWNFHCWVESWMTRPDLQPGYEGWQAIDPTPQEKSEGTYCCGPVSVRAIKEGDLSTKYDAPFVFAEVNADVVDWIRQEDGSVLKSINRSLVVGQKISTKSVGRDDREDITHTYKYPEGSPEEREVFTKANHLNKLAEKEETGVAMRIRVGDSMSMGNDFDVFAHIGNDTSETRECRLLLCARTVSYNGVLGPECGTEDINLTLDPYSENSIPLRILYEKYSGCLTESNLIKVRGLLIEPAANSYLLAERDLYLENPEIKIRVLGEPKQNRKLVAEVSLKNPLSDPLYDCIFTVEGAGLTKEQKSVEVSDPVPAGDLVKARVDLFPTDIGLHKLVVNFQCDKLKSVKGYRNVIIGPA

[1] = Plasma concentrations after pooled oral dosing to mice; assay type: in vivo; details: 50 mg/kg
Procedure, shortened: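 Test compounds given as mixtures by oral gavage (10 μL/g) at 50 mg/kg of each constituent to cohorts of five male CD-1 mice, 6−8 weeks old, fasted about 6 h. Blood was drawn into lithium-heparin tubes from the saphenous vein at 5 and 20 min, and by cardiac puncture at 60 min after CO2 euthanasia. Each compound's plasma concentration was quantified and plotted against time.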

TG2 = details: murine model of hypoxia-induced pulmonary hypertension ref 22; cited from earlier work
[2] = target: T3, Human Transglutaminase 3 (TG3) (Homo sapiens, UniProt Q08188); experiment: GDH-coupled transglutaminase assay, TG3; assay type: biochemical; details: irreversible inhibition model, substrate ZQS
T3 sequence (Q08188 2-467 limits assumed): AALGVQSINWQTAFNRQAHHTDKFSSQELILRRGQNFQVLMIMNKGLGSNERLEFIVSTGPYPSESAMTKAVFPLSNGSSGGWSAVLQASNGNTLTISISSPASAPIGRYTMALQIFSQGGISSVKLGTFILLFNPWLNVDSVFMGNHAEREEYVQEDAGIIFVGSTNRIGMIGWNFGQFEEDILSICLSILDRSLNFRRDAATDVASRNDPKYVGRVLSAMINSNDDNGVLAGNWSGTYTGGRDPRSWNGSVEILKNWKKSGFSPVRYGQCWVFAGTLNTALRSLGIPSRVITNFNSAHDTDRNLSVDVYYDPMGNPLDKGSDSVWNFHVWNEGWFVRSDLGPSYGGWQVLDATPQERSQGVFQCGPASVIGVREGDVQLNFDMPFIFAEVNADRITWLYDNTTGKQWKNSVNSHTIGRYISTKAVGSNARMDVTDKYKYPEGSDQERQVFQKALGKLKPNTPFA
T3 sequence (Q08188 468-693 partner limits assumed): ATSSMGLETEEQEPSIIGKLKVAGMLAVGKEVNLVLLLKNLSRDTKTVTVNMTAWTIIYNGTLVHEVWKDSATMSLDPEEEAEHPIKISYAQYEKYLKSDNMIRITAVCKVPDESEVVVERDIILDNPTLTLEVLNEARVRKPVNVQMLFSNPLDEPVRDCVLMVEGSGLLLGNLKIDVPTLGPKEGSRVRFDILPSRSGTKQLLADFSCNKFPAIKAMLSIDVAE

human TG1 = target: T4, human TG1 (Homo sapiens, UniProt P22735); experiment: GDH-coupled transglutaminase assay, TG1; assay type: biochemical
T4 sequence (P22735 63-817): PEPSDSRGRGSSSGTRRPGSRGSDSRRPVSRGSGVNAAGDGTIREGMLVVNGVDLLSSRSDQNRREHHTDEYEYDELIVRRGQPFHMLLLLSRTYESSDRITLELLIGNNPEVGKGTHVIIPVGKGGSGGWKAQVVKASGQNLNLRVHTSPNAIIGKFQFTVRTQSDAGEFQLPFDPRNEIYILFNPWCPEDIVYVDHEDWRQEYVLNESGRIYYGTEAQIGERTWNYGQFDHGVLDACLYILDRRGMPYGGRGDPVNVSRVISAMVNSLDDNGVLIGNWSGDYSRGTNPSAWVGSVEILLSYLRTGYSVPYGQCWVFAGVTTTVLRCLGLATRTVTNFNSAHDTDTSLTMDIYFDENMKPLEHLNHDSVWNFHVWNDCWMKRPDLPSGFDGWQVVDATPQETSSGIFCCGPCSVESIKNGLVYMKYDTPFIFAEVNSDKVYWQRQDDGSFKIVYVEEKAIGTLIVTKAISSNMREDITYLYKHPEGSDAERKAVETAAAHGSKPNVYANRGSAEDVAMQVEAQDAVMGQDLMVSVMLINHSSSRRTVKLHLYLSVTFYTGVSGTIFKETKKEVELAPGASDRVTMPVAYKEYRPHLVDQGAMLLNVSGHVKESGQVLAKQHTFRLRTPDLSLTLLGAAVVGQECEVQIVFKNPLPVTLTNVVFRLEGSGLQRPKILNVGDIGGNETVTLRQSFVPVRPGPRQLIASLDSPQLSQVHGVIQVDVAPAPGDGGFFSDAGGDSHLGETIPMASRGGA

[3] = twice-daily, intraperitoneal, 50 mg/kg, several weeks ref 22; cited from earlier work

Molecule | kinh/Ki mTG2 (murine TG2 (mTG2)) | kinh/Ki TG3 [2] | other results
O=C(NC[C@@H]1CC(Br)=NO1)[C@@H]1CCCN1C(=O)OCc1cnc2ccccc2c1 [Compound 1, (S)-Quinolin-3-ylmethyl 2-((((S)-3-Bromo-4,5-dihydroisoxazol-5-yl)methyl)carbamoyl)pyrrolidine-1-carboxylate] | 138 M⁻¹ s⁻¹ | < 16.7 M⁻¹ s⁻¹ | kinh/Ki TG2 (human TG2; irreversible inhibition model, substrate ZQG, listed as ERW1041E): 283 M⁻¹ s⁻¹; decrease in potency from ERW1069 to ERW1041E (human TG2; relative to ERW1069): 3–4 fold; peak plasma concentration after oral dosing [1]: 2 to 3 µg/mL; inhibitory half-life (TG2): about 12 h; kinh/Ki TG1 (human TG1; irreversible inhibition model, substrate ZQS, listed as ERW1041E): 217 M⁻¹ s⁻¹; tolerability [3]: well tolerated
O=C(NC[C@@H]1CC(Br)=NO1)[C@@H]1C[C@H](F)CN1C(=O)OCc1cnc2ccccc2c1 [Compound 4b, (2S,4S)-Quinolin-3-ylmethyl 2-((((S)-3-Bromo-4,5-dihydroisoxazol-5-yl)methyl)carbamoyl)-4-fluoropyrrolidine-1-carboxylate] | 117 M⁻¹ s⁻¹ | < 16.7 M⁻¹ s⁻¹ | 
O=C(NC[C@@H]1CC(Br)=NO1)[C@@H]1C[C@@H](O)CN1C(=O)OCc1cnc2ccccc2c1 [Compound 4e, (2S,4R)-Quinolin-3-ylmethyl 2-((((S)-3-Bromo-4,5-dihydroisoxazol-5-yl)methyl)carbamoyl)-4-hydroxypyrrolidine-1-carboxylate] | 185 M⁻¹ s⁻¹ | < 16.7 M⁻¹ s⁻¹ | 
O=C(NC[C@@H]1CC(Br)=NO1)[C@@H]1C[C@@H](c2ccccc2)CN1C(=O)OCc1cnc2ccccc2c1 [Compound 7a, (2S,4S)-Quinolin-3-ylmethyl 2-((((S)-3-Bromo-4,5-dihydroisoxazol-5-yl)methyl)carbamoyl)-4-phenylpyrrolidine-1-carboxylate] | 423 M⁻¹ s⁻¹ | < 16.7 M⁻¹ s⁻¹ | plasma levels, fold lower than that of 4b [1]: 3–4 fold
C#CCOC(=O)N1CCC[C@H]1C(=O)NC[C@@H]1CC(Br)=NO1 [Compound 10b, (S)-Prop-2-yn-1-yl 2-((((S)-3-Bromo-4,5-dihydroisoxazol-5-yl)methyl)carbamoyl)pyrrolidine-1-carboxylate] |  |  | selectivity for TG2 over TG1 (human TG2; from kinh/Ki): 3 fold
O=C(NC[C@@H]1CC(Br)=NO1)[C@@H]1CCCN1C(=O)OCc1cnc2ccccc2n1 [Compound 10l, (S)-Quinoxalin-2-ylmethyl 2-((((S)-3-Bromo-4,5-dihydroisoxazol-5-yl)methyl)carbamoyl)pyrrolidine-1-carboxylate] |  |  | selectivity for TG1 (over TG2) (human TG1; from kinh/Ki): 10 fold
(2S,4R)-Quinolin-3-ylmethyl 4-(Benzyloxy)-2-((((S)-3-bromo-4,5-dihydroisoxazol-5-yl)methyl)carbamoyl)pyrrolidine-1-carboxylate [Compound 5c] | 258 M⁻¹ s⁻¹ | < 16.7 M⁻¹ s⁻¹ | 

Second part, led by results:

kinh/Ki mTG2 (murine TG2 (mTG2)) | kinh/Ki TG3 [2] | Molecule | other results
645 M⁻¹ s⁻¹ | < 16.7 M⁻¹ s⁻¹ | O=C(NC[C@@H]1CC(Br)=NO1)[C@@H]1C[C@@H](c2ccc(O)cc2)CN1C(=O)OCc1cnc2ccccc2c1 [Compound 7e, (2S,4S)-Quinolin-3-ylmethyl 2-((((S)-3-Bromo-4,5-dihydroisoxazol-5-yl)methyl)carbamoyl)-4-(4-hydroxyphenyl)pyrrolidine-1-carboxylate] | plasma levels, fold lower than that of 4b [1]: 3–4 fold
157 M⁻¹ s⁻¹ | < 16.7 M⁻¹ s⁻¹ | O=C(N[C@@H]1C[C@@H](C(=O)NC[C@@H]2CC(Br)=NO2)N(C(=O)OCc2cnc3ccccc3c2)C1)c1ccc(O)cc1 [Compound 9d, (2S,4R)-Quinolin-3-ylmethyl 2-((((S)-3-Bromo-4,5-dihydroisoxazol-5-yl)methyl)carbamoyl)-4-(4-hydroxybenzamido)pyrrolidine-1-carboxylate] | oral bioavailability / systemic availability (in words) [1]: much less bioavailable
177 M⁻¹ s⁻¹ | < 16.7 M⁻¹ s⁻¹ | O=C(N[C@@H]1C[C@@H](C(=O)NC[C@@H]2CC(Br)=NO2)N(C(=O)OCc2cnc3ccccc3c2)C1)c1cccnc1 [Compound 9e, (2S,4R)-Quinolin-3-ylmethyl 2-((((S)-3-Bromo-4,5-dihydroisoxazol-5-yl)methyl)carbamoyl)-4-(nicotinamido)pyrrolidine-1-carboxylate] | oral bioavailability / systemic availability (in words) [1]: much less bioavailable
